Most compounds without a hit are left out; they make up all but 4.6% or so of the library.
DSG3 Ab inh = human desmoglein-3 autoantibody binding inhibition | P32926 | DSG3-coupled beads, scFv-anti-DSG3-GFP binding, flow cytometry; hits give low values | binding (percent of control), % at 10 µM | 0.48% of 310,000 active;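 active = binding more than 3 SD below its plate's average and above zero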;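 note: hits lower antibody fragment binding to DSG3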
NALP3 yeast inh = blocks the NALP3 inflammasome reconstituted in yeast; Yeast reconstituted NLRP3/ASC/caspase-1, beta-gal luminescence, 24 h; inhibition, % at 10 µM; 0.39% of 330,000 active;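 active = inhibition of 50% or more; inactive = inhibition below 50%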;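 note: plate controls were induced DMSO wells for no effect and uninduced yeast grown without galactose for full effect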
NALP1 inh = NALP1 inhibition; 0.61% of 280,000 active; S. cerevisiae NALP1/ASC/caspase-1 growth, X-gal OD620, 72 h; AID 2071; inhibition, % at 10 µM; in the data active = inhibition mostly above about 24%, no sharp cut-off; inactive = mostly below about 32%
ALR H2O2 inh = inhibitors of human sulfhydryl oxidase ALR | 3.8% of 290,000 active | purified ALR, DTT oxidation, H2O2 HRP-luminol luminescence | AID 485317 | P55789 | inhibition, % (test concentration not listed);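 active = mean replicate inhibition above about 79%, with every replicate also reaching it, limit read from the data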
Target sequence (P55789 whole entry, looked up): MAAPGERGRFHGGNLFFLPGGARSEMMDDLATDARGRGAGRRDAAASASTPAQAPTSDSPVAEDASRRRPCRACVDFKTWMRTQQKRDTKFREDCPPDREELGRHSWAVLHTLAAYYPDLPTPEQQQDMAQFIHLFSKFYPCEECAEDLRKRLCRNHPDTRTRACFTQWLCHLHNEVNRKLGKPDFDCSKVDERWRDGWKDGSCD
Arr AP2 block = inhibitors of human beta-arrestin and AP2 interaction | inhibition, % at 10 µM | 0.31% of 340,000 active | FITC-arrestin peptide / GST-AP2 beads, flow cytometry; AP2 beta2 appendage carries R879A mutation;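 active = inhibition above a set limit, near 3 SD of compounds lacking own fluorescence, cut at about 54% in these data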;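 note: plate controls were DMSO wells for no effect and 5 µM unlabelled arrestin peptide for full effect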
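System: GST-AP2 R879A glutathione beads | Also added: FITC-arrestin peptide, 50 nM | Times: 12 min plus 1 h, RT | Signal: Bead flow cytometry, FITC channel | Buffer or medium: PBS with 0.05% Tween 20 and 0.1% BSA | Read-out basis: Percent drop in bead-associated FITC signal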
PolyA inhibitor = yeast polyadenylation inhibition | S. cerevisiae SKY197-pL101 polyadenylation reporter, beta-gal luminescence; efflux-impaired pdr1/pdr3 knockout yeast; score 100 = 6 SD above DMSO | activity score, % at 12 µM | 0.02% of 300,000 active | AID 1875;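 active = lowest replicate activity score at least 50, where 100 means six control SD above control mean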;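 note: yeast exposed to compound for 9 h at 30 °C; higher score means more reporter readthrough which indicates perturbed polyadenylation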
NALP3 yeast conf = NALP3 inhibition confirmation in yeast; shares compounds with NALP3 yeast inh; yeast expressing human NALP3, luminescence; inhibition, % at 10 µM; 81% of 1,300 active; AID 435006; in the data active = inhibition above about 48%
Casp1 ASC ctr = caspase-1-ASC yeast counter-screen hit; shares compounds with NALP3 yeast inh; yeast expressing Caspase-1-ASC, luminescence counter screen; inhibition, % at 10 µM; 66% of 1,000 active; AID 488784
NALP3 retest = confirmation retest of NALP3 inhibitors in yeast. inhibition, % at 10 µM. 53% of 1,000 active. shares compounds with NALP3 yeast inh. yeast expressing human NALP3, luminescence read-out
Arr-AP2 CP1 = inhibitors of human beta-arrestin and AP2 interaction; GST-AP2 beads, FITC arrestin peptide binding, flow cytometry; GST-fused beta2-adaptin appendage, R879A mutant; 2% of 1,300 active; shares compounds with Arr AP2 block; inhibition, % at 10 µM;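 active = inhibition above a set limit, roughly 3 SD of non-fluorescent compound noise, cut at about 38% in these data; inactive = inhibition at or below that limit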;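 note: loss of bead fluorescence from 50 nM FITC arrestin peptide bound to appendage; 0% = negative control wells and 100% = excess unlabelled arrestin peptide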
GST GSH counter = GST-GSH bead binding interference, counter-screen; shares compounds with Arr AP2 block; GST-fluorescein binding to GSH beads, fluorescence; inhibition, % at 10 µM; 2% of 1,300 active; AID 588338;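 active = inhibition above 50%, about 3 SD of the inhibition seen with non-fluorescent compounds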;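 note: fluorescein maleimide labelled GST captured on 4 micron glutathione beads; higher means more loss of bead fluorescence from quenching or blocked binding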
Numbers without * were called inactive; x = no result shown. Cut-off read from the data, not from the text of the source, unless noted: active = inhibition above about 50%; inactive = the rest.

SMILES	DSG3 Ab inh	NALP3 yeast inh	NALP1 inh	ALR H2O2 inh	Arr AP2 block	PolyA inhibitor	NALP3 yeast conf	Casp1 ASC ctr	NALP3 retest	others
O=[N+]([O-])c1ccc(N2CCCC2)cc1N1CCCC1	108.9	58.2*	-8.6	64.8	6.0	-4.6	52.5*	63.3*	52.6*
CN[C@H]1C[C@H]2c3cc(N4CCN(C)CC4)ccc3CCN2C(=O)[C@H]1[C@H](C)O	105.2	x	x	x	x	x	x	x	x
Cc1ccc([C@@H]2C[C@H]3[C@@H](CN2S(=O)(=O)c2ccc(Cl)cc2)C(=O)C[C@@H](c2ccc(C)cc2)N3S(=O)(=O)c2ccc(Cl)cc2)cc1	97.8	x	x	x	x	x	x	x	x
COc1cc(CNCCc2ccccc2)cc(Br)c1OCC(=O)Nc1ccccc1C	110.5	53.9*	23.1	x	9.4	10.7	44.0	36.5	45.2
O=C(Nc1ccc(NC(=O)c2cccs2)c(Cl)c1)c1cccs1	106.1	60.9*	1.0	x	54.9*	33.0	83.7*	64.1*	59.9*	Arr-AP2 CP1=-5.8;GST GSH counter=-1.2
Cc1cccc(NS(=O)(=O)c2cccc(C(=O)NCC3(N4CCOCC4)CCCCC3)c2)c1	x	x	x	x	-2.9	x	x	x	x	Arr-AP2 CP1=0.1;GST GSH counter=-1.7
Cc1cc(=S)cc(C)n1CCO	96.3	-14.4	19.0	-0.3	-6.2	9.7	x	x	x
Cn1c(-c2ccccc2)cc2ccccc21	103.4	10.6	10.9	x	-11.5	-13.2	x	x	x
CC(OC(=O)C1CSC2(C)CCC(=O)N12)C(=O)Nc1cccc(C#N)c1 (stereo unspecified)	100.4	8.4	x	-5.6	1.2	-5.5	x	x	x	Arr-AP2 CP1=1.0;GST GSH counter=-4.9
CC(C)(c1cc(Br)c(O)c(Br)c1)c1cc(Br)c(O)c(Br)c1	105.3	52.5*	x	52.5	10.2	x	49.2*	x	x
CN(C)c1ccc(/C=C/c2ccc3ccccc3[n+]2C)cc1	94.3	52.1*	60.3*	98.4*	-4.3	-14.3	32.8	x	x
Cc1ccc2c(c1)CO[C@]21O[C@H](CCO)C[C@H](O)[C@H]1O	99.4	x	x	x	x	x	x	x	x
c1ccc(Oc2cc(-c3ccccc3)nc(-c3ccccc3)n2)cc1	90.6	21.4	x	2.0	27.1	-0.2	x	x	x
CCCn1nnc(NC(=O)Cc2ccccc2)n1	111.2	13.9	14.3	1.6	0.5	2.4	x	x	x
O=C(/C=C/c1ccnc2ccccc12)c1cccs1	73.9	53.2*	3.4	16.0	44.4	-31.9	72.5*	x	x
CN(C)CCCN(C(=O)c1cc(-c2cccs2)nc2ccccc12)c1nc2ccc(F)cc2s1	x	51.6*	28.7	-6.1	8.9	-3.6	64.7*	50.1*	45.7
Cc1cc(C)c(C)c(S(=O)(=O)NC2CCCCC2)c1C	101.1	52.7*	2.6	-7.3	-2.8	-8.6	45.7	38.5	27.1
COc1ccc(N2CCN(CCNC(=O)Nc3ccc(C)cc3Cl)CC2)cc1	90.1	32.3	35.0	62.9	30.4	-5.7	x	x	x
Nc1nnn(CC(=O)N/N=C/c2ccc(Cl)cc2Cl)n1	x	12.0	-7.8	-9.4	1.0	13.2	x	x	x
CCS(=O)(=O)c1ncc(CO)n1CCc1ccccc1	109.4	12.0	-2.7	3.8	15.8	9.8	x	x	x
Cc1nc2c(N)nn(C)c2nc1C	106.0	x	x	x	x	x	x	x	x
Cc1ccc(CCNC(=O)c2cc(C)nn2-c2ccccc2)cc1	93.4	11.3	x	x	-5.9	-8.9	x	x	x
CC1(C)COC(/C=C/c2cccc([N+](=O)[O-])c2)=N1	98.6	55.1*	11.2	-1.2	10.6	-2.7	62.1*	73.6*	57.3*
COc1ccc(C(=O)N/N=C\C(C)=C\c2ccccc2)cc1OC	x	-1.6	x	-1.9	-16.2	-4.3	x	x	x
O=C(c1ccco1)N1CCN(S(=O)(=O)c2cccc(Cl)c2)CC1	110.0	-8.5	1.7	1.0	26.7	28.2	x	x	x
SMILES	DSG3 Ab inh	NALP3 yeast inh	NALP1 inh	ALR H2O2 inh	Arr AP2 block	PolyA inhibitor	NALP3 yeast conf	Casp1 ASC ctr	NALP3 retest	others
CCOC(=O)c1ccccc1N1C(=O)CSC1=S	102.1	54.2*	28.4	4.4	-3.1	-10.5	48.2	48.2	35.4
CCOc1ccc(/C=N/NC(=O)c2ccccc2O)cc1CN1CC2CC(C1)c1cccc(=O)n1C2 (stereo unspecified)	102.8	11.1	x	15.3	-2.5	x	x	x	x
O=C(Nc1ccc(Cl)cc1)c1cccs1	99.3	59.7*	x	x	3.0	-0.7	77.0*	54.8*	65.4*
O=C(Oc1c(Cl)cc(Cl)c2cccnc12)c1cccs1	99.7	60.8*	-3.1	-16.8	17.3	-39.0	69.9*	82.9*	80.7*
CCOc1ccc(CCNC(=O)COC(=O)CSc2ccccc2C)cc1OCC	108.2	-6.2	17.9	-0.5	-5.2	-14.1	x	x	x
Cc1ccc(NN2C(=O)C=C(c3ccc(Cl)cc3)C2=O)cc1	135.1	95.2*	6.7	-1.0	-4.1	-123.3	46.7	x	x
COc1ccccc1-c1sc2cc3c(cc2c1-c1ccc(OCCN2CCCCC2)cc1)OCO3	104.0	64.1*	x	-4.1	-4.0	x	48.6*	46.5	43.0
CNC(=O)c1c(O)c2cccc3c2n(c1=O)CCC3	110.7	50.2*	-0.2	4.4	13.8	6.8	64.2*	39.3	48.2
CCCCCNC(=O)C(=O)C1C(=O)Nc2ccccc21 (stereo unspecified)	107.5	52.3*	x	x	-1.3	6.1	70.7*	42.8	51.1*
COc1ccccc1OCCCc1c(C)n[nH]c1C	103.3	51.4*	42.6*	-7.2	1.1	-75.3	88.2*	94.6*	80.8*
COc1cc(S(=O)(=O)N2CCCC2)c(C)cc1C	91.7	59.8*	19.7	-1.5	36.3	-5.7	77.0*	57.7*	43.2
COc1cccc(CN(C)C(=O)c2csc3c2CCCC3)c1OC	103.1	50.7*	13.8	-3.5	-9.1	-17.2	40.5	50.2*	40.2
CC1CCc2c(nc3sc4c(c3c2N)CCCC4)C1 (stereo unspecified)	94.9	53.7*	41.6*	-17.4	3.2	7.5	77.5*	67.0*	58.0*
O=C(NC1CCC1)C1CCC(=O)N(Cc2ccc(Cl)cc2)C1 (stereo unspecified)	103.4	x	x	x	x	x	x	x	x
Cn1nnc(NC(=S)NC(=O)c2cccc3c(Cl)cccc23)n1	101.8	54.1*	-6.6	2.9	55.9*	-20.6	64.4*	74.2*	46.4	Arr-AP2 CP1=0.2;GST GSH counter=-7.6
